MEKK2 mut-MEK5: signal of MEK5 binding to mutant human MEKK2 PB1 domain; bead flow cytometry, Alexa488-MEK5 binding to MEKK2 mutant; percent response, % at 10 µM; 0.35% of 290,000 active; in the data active means percent response above about 24%, passing the limit was not always enough
Pemphigus Ab inh: blocks pemphigus antibody binding to human desmoglein-3. DSG3-coupled beads, scFv-anti-DSG3-GFP binding, flow cytometry; active compounds read low. 0.48% of 310,000 active. AID 588358. binding (percent of control), % at 10 µM;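 active means binding more than 3 SD below its plate's average and above zero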;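 further: hits lower antibody fragment binding to DSG3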
MEKK2wt PB1 HTS: raises or lowers MEK5 binding to wildtype human MEKK2 PB1 domain. Q9Y2U5. bead flow cytometry, Alexa488-MEK5 binding to MEKK2 WT; actives lie on both sides. binding response (% of control), % at 10 µM. 1.1% of 290,000 active. AID 1531; in the data active means binding response below about 67% or above about 130%
UBC13 inh: inhibitors of human UBC13 polyubiquitin chain formation; inhibition, % at 20 µM; P61088; TR-FRET; 0.47% of 330,000 active; in the data active means inhibition above about 45%, passing the limit was not always enough
Target sequence (P61088 whole entry, looked up): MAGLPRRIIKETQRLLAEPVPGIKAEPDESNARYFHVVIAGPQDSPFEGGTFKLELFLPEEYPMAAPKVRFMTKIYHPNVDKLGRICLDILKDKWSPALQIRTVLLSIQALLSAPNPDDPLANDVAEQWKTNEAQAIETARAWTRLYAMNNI
Apaf1 inhib: inhibitors of human Apaf-1 apoptosome | O14727 | reconstituted apoptosome caspase-3 activity, DEVD-Rh110 fluorescence | inhibition, % at 20 µM | 0.71% of 330,000 active | AID 489030; active means inhibition of at least 40% at 20 µM;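 further: plate controls were DMSO wells for no effect and DEVD-CHO caspase inhibitor wells for full effect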
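Assay system: Apoptosome proteins | Medium: pH 7.5 Hepes buffer with CHAPS, BSA, DTT | Also added: Cytochrome c and DEVD-Rh110 substrate | Times: 30 min plus 50 min, RT | Detection: Rhodamine 110 fluorescence at Ex 480/Em 540 nm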
MEKK3 PB1 HTS: modulators (inhibitors or enhancers) of MEK5 binding to human MEKK3 PB1 domain | AID 1529 | 1.4% of 290,000 active | bead-based flow cytometry, Alexa488-MEK5 binding to MEKK3; actives lie on both sides; 0 = blocked by unlabeled MEK5, 100 = vehicle | Q99759 | binding response (% of control), % at 10 µM;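 active means binding response more than 3 SD above or below the average of its plate-row segment, actives on both sides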;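 further: Alexa488 bead fluorescence after subtracting the streptavidin-only scavenger bead signal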
MEKK2wt confirm: raises or lowers MEK5 binding to wildtype human MEKK2, retest; shares compounds with MEKK3 PB1 HTS; bead flow cytometry, Alexa488-MEK5 binding to MEKK2 WT; actives lie on both sides; 2.4% of 5,900 active; binding response (% of control), % at 10 µM; in the data active means binding response below about 16% or above about 210%; inactive means in between
MEKK2mut-MEK5: signal of MEK5 binding to mutant human MEKK2, retest. shares compounds with MEKK3 PB1 HTS. bead flow cytometry, Alexa488-MEK5 binding to MEKK2 mutant. percent response, % at 10 µM. 2% of 5,900 active; in the data active means percent response mostly above about 71%, no sharp cut-off; inactive means mostly below about 38%;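 further: higher means compound restores mutant binding toward wildtype level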
MEKK3 confirm: MEKK3-MEK5 PB1 inhibition, single concentration confirmation. shares compounds with MEKK3 PB1 HTS. bead flow cytometry, Alexa488-MEK5 binding to MEKK3; active compounds read low. binding response (% of control), % at 10 µM. 1.8% of 5,900 active. AID 1894;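 active means binding response below 72% of control, or above a set upper limit, though filed actives all read lower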;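 further: 100% = DMSO only wells and 0% = binding blocked by excess unlabeled MEK5; lower values mean stronger disruption of MEK5 binding to MEKK3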
Numbers without * were called inactive; . = not tested or not shown; [ ] = another dose, or the depositor's remark. An excerpt weighted towards active compounds, which were near 3.2% of everything screened.

SMILES	MEKK2 mut-MEK5	Pemphigus Ab inh	MEKK2wt PB1 HTS	UBC13 inh	Apaf1 inhib	MEKK3 PB1 HTS	MEKK2wt confirm	MEKK2mut-MEK5	MEKK3 confirm
CC(C)Oc1ccc(/C(O)=C2/C(=O)C(=O)N(CCN3CCNCC3)C2c2ccc(C(C)C)cc2)cc1 (stereo not drawn)	1	94	98	4	7	102	.	.	.
COCC(C)n1c(C)cc(C(=O)COC(=O)CNC(=O)c2ccccc2)c1C (stereo not drawn)	0	88	106	-2	0	131*	102	4	101
COCCC(=O)NC1CCCc2c1cnn2-c1cccc(C)c1C (stereo not drawn)	3	97	103	9	-10	102	.	.	.
CCOc1ccc(C2/C(=C(\O)c3ccc4c(c3)OCCO4)C(=O)C(=O)N2CCN2CCOCC2)cc1OC (stereo not drawn)	3	111	101	-12	-4	100	.	.	.
O=C(COC(=O)CCC1CCCC1)Nc1ccc(F)cc1Cl	.	.	.	8	12	.	.	.	.
Cc1cccc(Nc2nnc(-c3ccc(N4CCOCC4)c([N+](=O)[O-])c3)c3ccccc23)c1	0	88	100	-33	24	131*	88	-10	97
Cc1sc2ncnc(Sc3nnnn3-c3ccccc3)c2c1C	-14	104	81	12	3	78*[inhibitor]	91	-14	95
Cc1ccc(-n2ncc3c2CC(C)(C)CC3NC(=O)CCc2ccncc2)cc1 (stereo not drawn)	-10	97	85	1	4	88	.	.	.
Cc1ccc(C)c(OCC(=O)Nc2ccc(S(=O)(=O)Nc3ccccn3)cc2)c1	-1	103	102	3	1	134*	108	4	105
COC(=O)C1OCOC2C(C(=O)OC)OCOC12 (stereo not drawn)	.	96	.	.	.	.	.	.	.
COc1ccc(-c2cc(-c3ccc(OC)cc3)[nH]n2)cc1	1	98	99	21	26	103	.	.	.
O=S(=O)(NCCN1CCOCC1)c1cc(Cl)ccc1Cl	10	112	101	1	0	95	.	.	.
O=C(NNC(=O)c1cccc(C(F)(F)F)c1)c1ccc(-n2cnnn2)cc1	.	125	.	-4	1	.	.	.	.
COc1cccc(/C=N/n2c(CO)nc3ccccc32)c1OC	-8	99	77	-9	5	71*[inhibitor]	106	5	103
O=C(COc1ccccc1[N+](=O)[O-])N/N=C/c1ccc(OC(=O)c2ccco2)cc1	0	104	103	-4	3	139*	96	-6	102
CCOC(=O)/C(=N\Nc1ccc(Cl)cc1)c1csc(Nc2ccccc2)n1	8	112	135*	-5	-4	109	134	10	105
O=C(NC(=S)N1CCN(Cc2ccc3c(c2)OCO3)CC1)c1ccc(Cl)cc1	55*	103	121	1	14	104	106	4	105
CCN(CC)CCC(c1cc(OC)c(OC)c(OC)c1)c1c(OC)cc(OC)c2c(C)cc(=O)oc12 (stereo not drawn)	2	104	104	10	9	96	.	.	.
CN1CCc2c(sc3c2c(=O)n(-c2ccc(Cl)cc2)c2nncn32)C1	4	104	114	3	8	122*	95	-4	98
N#CC1=C2SCN(Cc3ccccc3)CN2C(=O)CC1c1ccc2c(c1)OCO2 (stereo not drawn)	-8	97	101	-4	7	101	.	.	.
N#Cc1ccccc1NS(=O)(=O)c1cc2c3c(c1)CCC(=O)N3CCC2	.	105	.	2	5	.	.	.	.
Clc1ccc(-c2nnc(CCc3ccccc3)o2)c(Cl)c1	-12	102	62	-1	12	55*[inhibitor]	102	-4	99
CCOc1ccc(S(=O)(=O)N(C)CC(=O)N2CCN(CC)CC2)cc1	2	.	104	2	1	107	.	.	.

High-throughput results deposited in PubChem BioAssay by several laboratories.
